Square brackets hold non-standard residues; d marks the D form. Peptide text beside a SMILES is read from it. dPhe(4-F) = N[C@H](Cc1ccc(F)cc1)C(=O)O; d2Nal = N[C@H](Cc1ccc2ccccc2c1)C(=O)O
Key:
[1] = target: T1, Gonadotropin-releasing hormone receptor (Rattus norvegicus) (UniProt P30969); experiment: Antiovulatory activity on diestrus II following administration as a solution in corn oil (24h earlier) in rat.; type: functional, organism-based
T1 sequence (whole entry): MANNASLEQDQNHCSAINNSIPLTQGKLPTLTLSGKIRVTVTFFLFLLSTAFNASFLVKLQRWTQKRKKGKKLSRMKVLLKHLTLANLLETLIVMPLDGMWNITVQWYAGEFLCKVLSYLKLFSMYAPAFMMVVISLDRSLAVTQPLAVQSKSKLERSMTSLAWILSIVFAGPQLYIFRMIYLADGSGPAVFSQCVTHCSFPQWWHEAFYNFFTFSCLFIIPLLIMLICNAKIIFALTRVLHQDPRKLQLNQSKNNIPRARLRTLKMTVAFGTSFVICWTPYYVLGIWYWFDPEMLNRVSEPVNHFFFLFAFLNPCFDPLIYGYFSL
How it was run: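 Female rats with at least two normal 4-day cycles before the test cycle were selected. They received the analogue sc in corn oil at noon on diestrus II, 24 h before the proestrus dosing time. On the morning of expected estrus the oviducts were examined under a dissecting microscope, and freshly ovulated eggs were counted. ED50 was taken from percent ovulating versus log-dose, with 10 rats per dose group and usually three or more dose groups.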

[2] = target: T1, Gonadotropin-releasing hormone receptor (Rattus norvegicus); experiment: Antiovulatory activity on proestrus was measured by administering as a solution in 50% propylene glycol / 0.9% saline in rat; type: functional
[3] = target: T1, Gonadotropin-releasing hormone receptor (Rattus norvegicus); experiment: Antiovulatory activity on proestrus following administration of solution in corn oil in rat.; type: functional, organism-based
How it was run: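 Rats with at least two normal 4-day cycles were used. They were injected sc with the analogue in corn oil at noon on proestrus, about 2 h before the preovulatory LH-RH surge. Oviducts were removed on the morning of expected estrus and checked microscopically for fresh eggs, which were counted. ED50 came from percent of females ovulating plotted against log-dose, with 10 animals per dose group.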

ED50 (ug injection-1) [1] | ED50 (ug injection-1) [2] | ED50 (ug injection-1) [3] | Structure (SMILES)
9 | 2.4 | 1.1 | CC(=O)N[C@H](Cc1ccc2ccccc2c1)C(=O)N[C@H](Cc1ccc(F)cc1)C(=O)N[C@H](Cc1c[nH]c2ccccc12)C(=O)N[C@@H](CO)C(=O)N[C@@H](Cc1ccc(O)cc1)C(=O)N[C@H](CCCN=C(N)N)C(=O)N[C@@H](CC(C)C)C(=O)N[C@@H](CCCN=C(N)N)C(=O)N1CCC[C@H]1C(=O)NCC(N)=O (Ac-[d2Nal][dPhe(4-F)][dW]SY[dR]LRPG-NH2)
140 | 2.2 | 3.3 | CC(=O)N1CCC[C@H]1C(=O)N[C@H](Cc1ccc(F)cc1)C(=O)N[C@H](Cc1ccc2ccccc2c1)C(=O)N[C@@H](CO)C(=O)NC(Cc1ccc(O)cc1)C(=O)N[C@@H](Cc1ccc2ccccc2c1)C(=O)N[C@@H](CC(C)C)C(=O)N[C@@H](CCCN=C(N)N)C(=O)N1CCC[C@H]1C(=O)NCC(N)=O (stereo in doubt)
< 8 | 1.3 | 2 | CC(=O)N[C@H](Cc1ccc(Cl)cc1)C(=O)N[C@H](Cc1ccc(Cl)cc1)C(=O)N[C@H](Cc1c[nH]c2ccccc12)C(=O)N[C@@H](CO)C(=O)N[C@@H](Cc1ccc(O)cc1)C(=O)N[C@H](CCCCN=C(N)N)C(=O)N[C@@H](CC(C)C)C(=O)N[C@@H](CCCN=C(N)N)C(=O)N1CCC[C@H]1C(=O)N[C@H](C)C(N)=O
2.5 | 2 | 1 | CCNC(=NCCCC[C@@H](NC(=O)[C@H](Cc1ccc(O)cc1)NC(=O)[C@H](CO)NC(=O)[C@@H](Cc1c[nH]c2ccccc12)NC(=O)[C@@H](Cc1ccc(Cl)cc1)NC(=O)[C@@H](Cc1ccc2ccccc2c1)NC(C)=O)C(=O)N[C@@H](CC(C)C)C(=O)N[C@@H](CCCN=C(N)N)C(=O)N1CCC[C@H]1C(=O)NCC(N)=O)NCC
14 | 2.6 | 2 | CCCNC(=NCCCC[C@@H](NC(=O)[C@H](Cc1ccc(O)cc1)NC(=O)[C@H](CO)NC(=O)[C@@H](Cc1c[nH]c2ccccc12)NC(=O)[C@@H](Cc1ccc(Cl)cc1)NC(=O)[C@@H](Cc1ccc(Cl)cc1)NC(C)=O)C(=O)N[C@@H](CC(C)C)C(=O)N[C@@H](CCCN=C(N)N)C(=O)N1CCC[C@H]1C(=O)N[C@H](C)C(N)=O)NCCC
5 | 1.7 | 0.8 | CNC(=NCCCC[C@@H](NC(=O)[C@H](Cc1ccc(O)cc1)NC(=O)[C@H](CO)NC(=O)[C@@H](Cc1c[nH]c2ccccc12)NC(=O)[C@@H](Cc1ccc(F)cc1)NC(=O)[C@@H](Cc1ccc2ccccc2c1)NC(C)=O)C(=O)N[C@@H](CC(C)C)C(=O)N[C@@H](CCCN=C(N)N)C(=O)N1CCC[C@H]1C(=O)NCC(N)=O)NC
5.6 | 1.6 | 1 | CNC(=NCCCC[C@@H](NC(=O)[C@H](Cc1ccc(O)cc1)NC(=O)[C@H](CO)NC(=O)[C@@H](Cc1c[nH]c2ccccc12)NC(=O)[C@@H](Cc1ccc(Cl)cc1)NC(=O)[C@@H](Cc1ccc(Cl)cc1)NC(C)=O)C(=O)N[C@@H](CC(C)C)C(=O)N[C@@H](CCCN=C(N)N)C(=O)N1CCC[C@H]1C(=O)N[C@H](C)C(N)=O)NC

Source: ChEMBL document CHEMBL1123964, “Potent, long-acting luteinizing hormone-releasing hormone antagonists containing new synthetic amino acids: N,N'-dialkyl-D-homoarginines” (J Med Chem, 1988)
